Results pooled from the literature.
Each line is one published result; the experiments were not run side by side.
Target: Glycogen synthase kinase-3 beta (GSK3B, Homo sapiens, UniProt P49841)

CC#CC(=O)N1CCC[C@H]1c1nc(-c2ccc(C(=O)Nc3ccccn3)cc2)c2c(N)nccn12 — inhibition (enzyme activity; inhibitor; 1 µM): 0%
Cc1cc(O)c(-c2ccc([C@@H](C)CN(C)C)cc2)c2c1[nH]c(=O)c1sccc12 — inhibition (enzyme activity; inhibitor; 0.1 µM; lysate): -0.958%
CC(=O)ON=C1C=CC(=C(C#N)c2ccccc2)C=C1 — activity vs control (enzyme activity; inhibitor; ADP detection; 2 µM): 88%
CC(C)S(=O)(=O)c1ccc2nccc(Nc3ccc4sc(C5CCCC5)nc4c3)c2c1 — activity vs control (enzyme activity; inhibitor; 1 µM): 113%
C1=C/COCc2cc(ccc2OCCN2CCCC2)Nc2nccc(n2)-c2cccc(c2)COC/1 — remaining binding (binding; 0.1 µM): 82%
CCCCC(=O)Nc1ccc(-c2ccc3ncn(CCC)c(=O)c3c2)cn1 — remaining binding (binding; competition with immobilised ligand; 0.5 µM): 100%
COc1ccc2oc(-c3ccc4nc(N)oc4c3)c/c(=N\c3ccccc3NC(=O)CCN)c2c1 — remaining binding (binding; 1 µM): 106%
C[C@H]1CC[C@H](n2c3cnccc3c3cnc(Nc4ccc5c(n4)CCN(C(=O)CO)C5)nc32)CC1 — remaining signal (cell-free assay; 1 µM): 72%
N#Cc1ccc(NC(=O)Nc2ccccc2)cc1 — remaining binding (cell-free assay; competition with immobilised ligand; 25 µM): 100%
C=CC(=O)N1CCC([C@@H]2CCNc3c(C(N)=O)c(-c4ccc(Oc5ccccc5)cc4)nn32)CC1 — inhibition (enzyme activity; inhibitor; 1 µM): 16%
CN1CCN(C(=O)c2ccc(NC(=O)Nc3ccc(N(C)c4ccnc(Nc5ccc(CS(C)(=O)=O)cc5)n4)cc3)cc2)CC1 — remaining binding (binding; 1 µM): 95%
